Shown is part of a subset that was picked to be rich in hits.
Dyrk1A ADPGlo: Dyrk1A (rat) kinase inhibition. AID 504441. ADP-Glo luminescence, NFATc1 peptide. Q63470. inhibition, % at 12.5 µM. 310,000 tested, 0.43% active; in the data active = inhibition above about 50%;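 also: plate controls were vehicle with enzyme for no effect and no enzyme for full effect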
CDK5 inh: inhibitors of human CDK5/p35 kinase; 330,000 tested, 0.01% active; Recombinant CDK5/p35, ADP-Glo luminescence, 60 min; inhibition, % at 10 µM;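 active = highest replicate inhibition of at least 50% and at least 75% of replicates reaching 50%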;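 also: plate controls were DMSO neutral control for no effect and GW8510 at 10 µM for full effect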
Target sequence (Q00535 whole entry, looked up): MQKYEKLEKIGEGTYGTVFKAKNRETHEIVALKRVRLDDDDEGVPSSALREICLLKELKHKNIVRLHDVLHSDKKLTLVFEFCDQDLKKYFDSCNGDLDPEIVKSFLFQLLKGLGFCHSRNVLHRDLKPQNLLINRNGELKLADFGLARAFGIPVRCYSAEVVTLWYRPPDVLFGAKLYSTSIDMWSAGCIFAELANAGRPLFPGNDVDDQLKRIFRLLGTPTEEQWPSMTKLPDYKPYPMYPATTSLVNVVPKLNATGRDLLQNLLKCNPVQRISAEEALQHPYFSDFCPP
Target sequence (Q15078 whole entry, looked up): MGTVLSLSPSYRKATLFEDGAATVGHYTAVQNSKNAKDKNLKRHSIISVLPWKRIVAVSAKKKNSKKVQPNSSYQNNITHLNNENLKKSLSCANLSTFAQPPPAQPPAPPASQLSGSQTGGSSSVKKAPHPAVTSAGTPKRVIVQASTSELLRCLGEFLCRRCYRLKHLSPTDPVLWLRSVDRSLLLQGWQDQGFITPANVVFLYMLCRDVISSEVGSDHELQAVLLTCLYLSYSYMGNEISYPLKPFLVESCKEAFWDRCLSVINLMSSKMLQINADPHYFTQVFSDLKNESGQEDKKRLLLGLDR
STK33 kinase inh: human STK33 kinase inhibition. Q9BYT3. purified STK33, MBP phosphorylation, ADP-Glo luminescence. AID 2661. 320,000 tested, 0.073% active. inhibition, % at 10 µM;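 active = inhibition at or above 25%, using the most active replicate where run in duplicate; inactive = inhibition below 25%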
GSK3A inh: inhibitors of human GSK-3 alpha kinase | ADP-Glo luminescence, 60 min | inhibition, % at 10 µM | 320,000 tested, 0.1% active;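 active = more than half of replicates show inhibition above 20%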;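 also: GST-tagged GSK-3 alpha with peptide substrate and 25 µM ATP; 0% = DMSO neutral wells and 100% = GW8510 positive control wells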
GSK3beta inhib: human GSK3beta kinase inhibition. P49841. GST-GSK3beta kinase, ADP-Glo luminescence, 60 min; hits give low values. activity score (negative = inhibition), % at 10 µM. 300,000 tested, 0.038% active. AID 2097;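 active = more than half of replicate wells score below -50%, meaning over 50% inhibition versus plate controls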;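 also: 0% = median DMSO wells and -100% = median GW8510 positive control wells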
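Assay system: GST-tagged human GSK3beta kinase, cell-free; Input: 1.6 ng GSK3beta; Medium: Tris/MgCl2 kinase buffer; Timing: 60 min enzyme reaction, room temperature; Signal: ADP-Glo luminescence quantifying ADP generated by kinase; Evaluation: score relative to plate controls; Benchmarks: DMSO neutral wells and GW8510 at 20 µM as positive.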
Dyrk1A artifact: interferes with ADP-Glo luciferase readout without Dyrk1A. AID 588348. shares compounds with Dyrk1A ADPGlo. ADP-Glo luciferase artifact assay, no Dyrk1A, luminescence. AC50, µM (titrated, usually from 12 µM), without a hit: at the highest dose activity change, negative = inhibition. 1,300 tested, under 10 active;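 active = fitted half-maximal dose AC50 no more than ten times the top valid tested dose, with luminescence dropping as dose rises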
Active calls of the source: *; nt = no result given.

SMILES	Dyrk1A ADPGlo	CDK5 inh	STK33 kinase inh	GSK3A inh	GSK3beta inhib	Dyrk1A artifact
CC1(C)Cc2cccc(C(=O)Nc3ccc(Cl)cc3)c2O1	14	1	-1	2	1	nt
COc1cc(C=C2C(=O)c3ccccc3C2=O)ccc1O	97*	8	10	10	-1	5%
O=C(COC(=O)CNS(=O)(=O)c1cccc(Br)c1)NC(=O)Nc1ccc2c(c1)OCCO2	0	1	0	0	nt	nt
COCCN(C(=O)c1ccc2c(c1)S(=O)(=O)N=C1CCCCCN12)c1c(N)n(CC(C)C)c(=O)[nH]c1=O	nt	1	nt	nt	nt	nt
O=C(Nc1ccccc1Br)c1cccc2ccccc12	nt	nt	-1	-3	3	nt
Clc1cccc(Cc2ccc(Cl)nn2)c1	1	2	-1	-1	2	nt
O=C1NC(=S)SC1=Cc1ccc2c(c1)OCO2	49	1	nt	nt	nt	nt
C=C(C)[C@@H](O)COc1c2ccoc2cc2oc(=O)ccc12	59*	1	2	6	nt	8%
Nn1c(SCC(=O)Nc2ccc(N3CCOCC3)cc2)nnc1-c1ccccc1F	-1	1	0	0	nt	nt
c1csc(CNc2ncnc3ccc(-c4ccoc4)cc23)c1	74*	9	2	1	nt	10%
CN(Cc1nc(-c2ccccc2)no1)C1CCOCC1	2	0	-1	-4	-1	nt
COc1ccc(/C=C/C(=O)Nc2cccc(C(C)=O)c2)cc1	56*	-2	2	-3	1	7%
Nc1[nH]nc2nc(-c3ccccc3)[nH]c(=O)c12	-4	1	2	9	3	nt
COc1ccc2nc(-n3c(O)c(C4=c5ccccc5=NC4=O)[nH]c3=S)sc2c1	63*	2	2	5	1	8%
Oc1ccc2nnc3c(Br)cnn3c2c1	77*	-1	11	21	-7	10%
CC(=O)O[C@H](COc1c2ccoc2cc2oc(=O)ccc12)C(C)(C)O	68*	0	2	-2	nt	10%
COc1ccc2nc3c(cc2c1)c(NC(=O)C1CCCO1)nn3CC(C)C (stereo unspecified)	79*	28	1	99*	-88*	10%
O=C1C(Cl)=C(N2CCC(C(=O)O)CC2)C(=O)c2ccccc21	61*	1	0	10	-2	11%
O=C1CCCc2c1cc(C(=O)NCCCN1CCOCC1)c(=O)n2-c1ccc(Cl)cc1	58*	-2	1	1	-3	12%
Fc1ccccc1NC(=S)Nc1cccc2cnccc12	65*	2	6	10	-4	9%
CCOc1ccc(C2CC(c3cccc(OC)c3)Nc3nc(N)nn32)cc1 (stereo unspecified)	58*	-1	0	nt	2	9%
O=C(COC(=O)CCc1ccc(S(=O)(=O)N2CCOCC2)cc1)Nc1ccc(Cl)cn1	6	3	-3	20	-18	nt
COc1cc(/C=N/n2c(-c3ccccc3)n[nH]c2=S)cc(OC)c1O	-10	2	1	-1	1	nt
CCOc1ccccc1CN1CCN(CCCn2cccn2)CC1CCO (stereo unspecified)	-2	-2	-1	-1	-1	nt
Clc1cnc(N/N=C/c2cccs2)c(Cl)c1	4	0	1	0	4	nt
SMILES	Dyrk1A ADPGlo	CDK5 inh	STK33 kinase inh	GSK3A inh	GSK3beta inhib	Dyrk1A artifact
Cc1cc(NC(=O)c2cc(-c3ccncc3)nc3ccccc23)ccc1Br	1	2	-2	-4	nt	nt
Cn1c(C(=O)N2CCCC2)cc2c(=O)n(C)c3ccccc3c21	75*	3	nt	nt	nt	9%
CCc1ccc(C(=O)Nc2cccc(-c3nn[nH]n3)c2)s1	83*	0	-1	1	3	10%
Cc1ccc(CNC(=O)Cn2c(=O)n(-c3ccccc3)c(=O)c3sccc32)cc1	5	1	-3	-3	1	nt
c1ccc(-c2nnc3sc(Cc4cccs4)nn23)cc1	59*	1	0	3	-3	10%
O=C(COC(=O)CNC(=O)c1ccc(Cl)cc1Cl)NC(=O)NCc1ccccc1	nt	0	-1	1	-1	nt
CCCNC(=O)c1cc(S(=O)(=O)N2CCCCC2)c[nH]1	2	-1	-1	-2	4	nt
C(=N\NC1=Nc2cccc3cccc1c23)/c1ccccn1	53*	1	nt	nt	2	9%
CN1CCc2c(sc3nc(NN)n(-c4ccc(Cl)cc4)c(=O)c23)C1	63*	3	1	2	0	6%
CC(=O)c1ccc(N2CCN(S(=O)(=O)c3c(C(=O)N4CCCC4)c(C)n(C)c3C)CC2)cc1	-1	2	-1	-1	1	nt
COc1cccc(C(=O)Nc2ccc(F)cc2F)c1	6	0	2	-3	0	nt
O=C1c2ccccc2S(=O)(=O)N1Cc1nnc(-c2ccccc2Br)o1	59*	0	nt	nt	0	9%
CCn1c2ccccc2c2nc3ccccc3nc21	1	1	3	2	2	nt
CCCOc1cccc(C2C(C(=O)c3ccc(C)o3)=C(O)C(=O)N2c2nc(C)c(C(C)=O)s2)c1 (stereo unspecified)	-6	-4	3	-1	-1	nt
COc1cc(-c2cc(=O)c3c(O)c(OC)c(OC)c(O)c3o2)ccc1O	80*	5	46*	42	-26	7%
COc1cc(/C=C2\SC(=Nc3ccccc3)NC2=O)cc(Cl)c1O	51*	0	7	7	-4	10%
COc1cccc(/C=N/n2c(COc3ccccc3)n[nH]c2=S)c1O	57*	5	3	23	-2	9%
CC(/C=C/c1ccc(O)cc1)=N/O	89*	14	9	14	-5	9%
Cc1ccc(-c2nn[nH]n2)cc1Cl	53*	-1	0	5	-4	8%
CCN(CC(=O)NCc1ccc(Cl)cc1)C(=O)COc1cccc(C(F)(F)F)c1	1	2	-1	-2	2	nt
CCN(CC(=O)NCc1cccs1)S(=O)(=O)c1ccc(F)c(F)c1F	-6	0	-1	0	-2	nt
Oc1ccc(Br)cc1-c1cc(-c2ccccc2Cl)[nH]n1	-3	-1	-2	-1	1	nt
CCN(CC(=O)N1CCOCC1)S(=O)(=O)c1cc(Cl)ccc1Cl	nt	0	-2	0	-3	nt
COc1ccc2c(c1)C(=NNc1ccc(C(=O)O)cc1)c1cc(OC)ccc1-2	83*	2	-3	2	2	10%
O=c1[nH]c2c(s1)C(c1cccnc1)C1C3CCC(C3)C1S2 (stereo unspecified)	2	-1	-2	49	-21	nt
Cc1ccc2nc(C)cc(Cl)c2c1	-1	0	-1	nt	1	nt
CCC(=O)Nc1c(C#N)c2nc3ccccc3nc2n1-c1ccccc1C	55*	-1	0	14	-5	8%
O=[N+]([O-])/C(Cl)=C(/NCCO)C(Cl)=C(Cl)Cl	2	2	nt	nt	nt	nt
CCn1c(SCC(=O)NC2CCCC2)nnc1-c1ccncc1	10	-1	-1	-2	1	nt
COCCNc1cc(C)nc2c(-c3ccccc3OC)c(C)nn12	57*	-2	0	-6	0	11%

Screening results deposited in PubChem BioAssay by Broad Institute.
